# NR2E3 ag-1 = NR2E3 (human) agonism. inhibition of corepressor binding, % at 4.78 µM. hit rate 0.12% among 320,000. GST-NR2E3/biotin-RetCOR TR-FRET, 1536-well;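 active means percent inhibition above the cutoff of mean plus 3 SD of all tested compounds, set per screening campaign, cut at about 20% in these data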;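 further: 0% = DMSO wells and 100% = biotin wells as full block of FRET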
# Target sequence (Q9Y5X4 whole entry, looked up): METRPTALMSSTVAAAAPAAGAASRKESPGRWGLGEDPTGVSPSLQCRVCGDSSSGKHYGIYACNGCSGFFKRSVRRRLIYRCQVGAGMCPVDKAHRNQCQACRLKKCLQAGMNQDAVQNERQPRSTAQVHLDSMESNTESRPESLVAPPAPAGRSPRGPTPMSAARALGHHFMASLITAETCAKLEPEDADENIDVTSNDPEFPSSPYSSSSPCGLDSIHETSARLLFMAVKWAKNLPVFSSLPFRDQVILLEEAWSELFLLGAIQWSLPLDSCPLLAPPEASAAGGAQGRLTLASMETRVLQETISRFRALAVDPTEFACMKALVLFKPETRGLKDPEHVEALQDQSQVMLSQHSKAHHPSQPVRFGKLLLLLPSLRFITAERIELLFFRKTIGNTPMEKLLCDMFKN
#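 Material: NR2E3–RetCOR corepressor complex / Amount: 1.35 nM GST-NR2E3 / Medium: Tris pH 7.5 / Compound: single nominal compound dose of 4.8 µM / Incubation: 5 h at 4 °C / Technique: TR-FRET, Eu(K)-anti-GST donor, streptavidin-D2 acceptor, ex 340, em 617/671 nm / Read-out basis: percent loss of FRET ratio relative to control wells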
# EP2 antag = EP2 receptor (human) inhibition. inhibition, % at 25 µM. hit rate 0.52% among 260,000. C6 glioma cells expressing human EP2, cAMP TR-FRET; cells stimulated with saturating PGE2. AID 1422. P43116;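 active means percent inhibition above 40 after rounding to a whole number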;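 further: rat C6 glioma host cells with rolipram phosphodiesterase inhibitor present; the protocol text gives 20 µM as final concentration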
# Target sequence (P43116 whole entry, looked up): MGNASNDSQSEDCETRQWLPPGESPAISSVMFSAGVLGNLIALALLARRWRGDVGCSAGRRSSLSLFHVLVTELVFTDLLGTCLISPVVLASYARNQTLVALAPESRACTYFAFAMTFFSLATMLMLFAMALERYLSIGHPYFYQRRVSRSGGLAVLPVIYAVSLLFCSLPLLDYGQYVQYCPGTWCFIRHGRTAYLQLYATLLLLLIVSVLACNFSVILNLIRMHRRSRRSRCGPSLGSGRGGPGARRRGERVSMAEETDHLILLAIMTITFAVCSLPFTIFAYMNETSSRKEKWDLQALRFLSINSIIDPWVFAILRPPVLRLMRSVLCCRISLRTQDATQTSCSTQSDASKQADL
# NR2E3 ag-2 = activates human NR2E3 receptor; hit rate 0.35% among 360,000; CHO-S Gal4-NCOR/VP16-NR2E3 two-hybrid, luciferase; inhibition of corepressor binding, % at 3.98 µM; Q9Y5X4;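 active means inhibition above the mean of all tested compounds plus 3 SD, cut at about 70% in these data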;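 further: 0% = DMSO with NR2E3 transfected cells and 100% = cells lacking NR2E3 construct; higher means lower luciferase signal from less NR2E3 corepressor binding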
# Furin inhibitor = inhibitors of human furin; purified furin, fluorogenic substrate cleavage; hit rate 0.061% among 220,000; inhibition, % at 20 µM or 30 µM; P09958; in the data active means inhibition above about 25%
# EP2 modulator = modulators of human EP2 prostaglandin E2 receptor; EP2-expressing cells, cAMP HTRF FRET, PGE2 co-stimulation; induction, % at 25 µM; hit rate 0.83% among 260,000;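 active means compounds whose cAMP rise, as percent of the full-agonist control response, exceeds 60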;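 further: rat C6 glioma line stably carrying human EP2 under a CMV promoter; the protocol text gives 20 µM as final concentration; 100% = response of wells given 1 µM PGE2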
# GASC-1 inh = inhibitors of human GASC-1 (JMJD2C) demethylase; Q9H3R0; GST-JMJD2C(1-420) H3K9me3 demethylation, DELFIA europium; inhibition, % at 2.35 µM; hit rate 0.069% among 330,000;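 active means more than half of a compound's replicate wells show inhibition beyond 50%, single wells judged on their own value; inconclusive means some, but no more than half, of replicates pass 50% inhibition; inactive means no replicate passes 50% inhibition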;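 further: signal counts dimethyl H3K9 product captured on neutravidin plate; 0% = median of DMSO wells and 100% = 0.3 times that DMSO median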
# NR2E3 ag conf = NR2E3 agonism confirmed in two-hybrid assay | shares compounds with NR2E3 ag-2 | CHO-S mammalian two-hybrid NR2E3-NCOR, luciferase luminescence | inhibition, % at 3.98 µM | hit rate 51% among 2,300 | AID 624378;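 active means average inhibition above a cutoff equal to the mean inhibition of all tested compounds plus one SD, cut at about 70% in these data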;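 further: 0% = DMSO in NR2E3 cells and 100% = DMSO in cells lacking NR2E3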
# VP16 counter = reduces GAL4-VP16 reporter signal in NR2E3 counterscreen. CHO-S GAL4-VP16 luciferase reporter, luminescence. hit rate 29% among 2,300. shares compounds with NR2E3 ag-2. inhibition, % at 3.98 µM. AID 624379;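 active means mean inhibition above a cutoff equal to the average over all tested compounds plus one standard deviation, cut at about 70% in these data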;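 further: luciferase from a UAS reporter driven by GAL4-VP16 transactivation; 0% = DMSO with VP16-transfected cells and 100% = DMSO with cells lacking VP16; higher means less reporter light so more repression of VP16 activity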
# * = called active by the depositor; ? = inconclusive; nt = no result given. Compounds with a hit are over-represented: about 1.3% of the library has one in this group of screens.
SMILES,NR2E3 ag-1,EP2 antag,NR2E3 ag-2,Furin inhibitor,EP2 modulator,GASC-1 inh,NR2E3 ag conf,VP16 counter
Nc1nc2ccc(Cl)cc2cc1C(=O)NCc1ccc(Oc2ccccc2)cc1,nt,nt,95*,nt,nt,nt,94*,82*
O=C(OCCN1C(=O)c2cccc3c(N4CCOCC4)ccc(c23)C1=O)c1ccccc1Cl,4,12,52,1,-18,-3,93*,92*
CCOC(=O)C[n+]1c(C)n(CC)c2ccccc21,nt,8,nt,nt,1,nt,nt,nt
Nc1nc(-c2ccccn2)nc(N)c1Cc1ccc(Cl)cc1Cl,3,6,91*,-12,-8,25,100*,49
O=C(Cn1cnc2ccccc21)Nc1ccc(SC(F)F)cc1,4,7,68,-22,-89,-12,94*,78*
CCOc1cc(-c2nc3cnccn3c2NCC2CCCO2)ccc1O (stereo unspecified),nt,nt,nt,nt,-13,nt,nt,nt
CNC(=O)Cc1nc2ccccc2n1CC(=O)Nc1ccc(C)c(Cl)c1,nt,3,nt,nt,0,nt,nt,nt
CN(CC(=O)Nc1ccc(Cl)c(C(F)(F)F)c1)C(=O)c1ccc(N2CCOCC2)c([N+](=O)[O-])c1,-1,nt,63,nt,nt,?,63,59
O=C(NC1(c2ccc(F)cc2)CCCC1)c1cnsc1,nt,nt,nt,nt,14,nt,nt,nt
Nc1nc(-c2ccccc2)nn1C(=O)Cc1ccccc1,3,17,82*,-17,18,19,1,-3
Cc1ccc(S(=O)(=O)Nc2ccc3nc(C)sc3c2)cc1,2,-3,72*,-6,-34,11,88*,76*
Cc1cc(=O)c2cc(Br)ccc2[nH]1,2,4,11,-23,7,8,nt,nt
Cc1cc(OC(=O)c2cc(F)c(F)cc2Cl)nc(C)n1,-1,4,-17,-22,-2,-10,nt,nt
CCOc1ccc(NC(=O)CSc2nnc(-c3ccccc3)n2C)cc1,nt,4,nt,nt,-10,nt,nt,nt
Cc1ccc(C(=O)Nc2cccc(C(F)(F)F)c2)cc1NC(=O)c1csc(-c2ccncc2)n1,3,28,-24,-38,-20,5,nt,nt
CC[N+]1(CC)Cc2cc3ccccc3c(-c3ccccc3)c2C1,nt,9,nt,nt,-6,nt,nt,nt
O=C1N(c2ccccc2)C[C@@H]2C[C@@H](c3cc4ccccc4o3)N3CCC[C@@]123,nt,4,78*,-13,-26,-13,99*,85*
O=C(COC(=O)C1CC1)Nc1ccccc1Sc1ccccc1,5,-1,-15,-6,52,-6,nt,nt
COc1ccc2[nH]c(=O)c(-c3noc(C(C)(C)C)n3)cc2c1,nt,5,nt,nt,-87,nt,nt,nt
CC1CC(C)C(=O)C(C(CC2CC(=O)NC(=O)C2)OC(=O)CC(=O)c2ccccc2)C1 (stereo unspecified),nt,nt,90*,nt,nt,nt,99*,88*
Nc1ncc(Br)cc1S(=O)(=O)Nc1cc(C(F)(F)F)cc(C(F)(F)F)c1,0,nt,109*,nt,nt,0,101*,90*
Cc1ccccc1C(=O)Oc1cccc(Nc2ncnc3ccccc23)c1,-2,15,72*,-2,nt,23,43,68
COc1ccccc1CNc1nc(Nc2ccc(C)cc2C)c2sccc2n1,nt,nt,59,nt,nt,nt,65,52
CSC(=Nc1ccccc1)C(C#N)c1nc2ccccc2[nH]1 (stereo unspecified),3,5,-1,-17,53,1,nt,nt
O=C(NC(=S)N1CCN(c2nc(-c3ccccc3)cs2)CC1)c1cncc(Br)c1,0,5,62,-30,1,-11,40,39
SMILES,NR2E3 ag-1,EP2 antag,NR2E3 ag-2,Furin inhibitor,EP2 modulator,GASC-1 inh,NR2E3 ag conf,VP16 counter
Fc1ccc(-n2nnnc2-c2cnc(-c3cccs3)nc2C(F)(F)F)cc1,0,6,88*,-15,-26,-3,92*,69
O=C(O)[C@@H]1[C@H]2C[C@H]3c4[nH]c5ccccc5c4CCN3C[C@@H]2CC[C@@H]1O,4,nt,-6,nt,nt,nt,nt,nt
CCn1c(Cn2nnc(-c3ccccc3)n2)nnc1SCC(=O)Nc1cccc(OC)c1,nt,10,nt,nt,-47,nt,nt,nt
CCCOC(=O)c1ccc(Oc2cn[nH]c2-c2ccc(O)cc2O)cc1,2,6,58,-14,-32,-5,4,34
Cc1c(/C(O)=C2/C(=O)C(=O)N(CCN3CCOCC3)C2c2ccccn2)cnn1-c1ccccc1 (stereo unspecified),0,6,84*,-5,23,-1,33,57
O=C(Nc1nc(-c2cccs2)c(C(=O)C(F)(F)F)s1)c1ccccc1,12,nt,17,-12,1,-4,nt,nt
Cc1cccc2cc(CN(C(=O)c3cccs3)C3CCCCC3)c(=O)[nH]c12,nt,8,nt,nt,8,nt,nt,nt
CC(=NNC(=S)N1CCN(C2CCCCCC2)CC1)c1ccccn1,nt,nt,78*,nt,nt,nt,19,-7
COc1ccccc1-n1c(=O)oc2ccc(Cl)cc2c1=O,0,10,73*,-12,-14,0,96*,55
O=S(=O)(/C=C/C=C/S(=O)(=O)c1ccccc1)c1ccccc1,nt,nt,85*,nt,nt,nt,80*,29
c1csc(CNc2ccc3c(c2)OCCO3)c1,1,2,58,-20,1,5,48,3
Cc1cccn2c(Nc3ccccc3)c(-c3ccccn3)nc12,-2,8,82*,-18,-12,12,3,9
CN(C)c1ncnc2c1ccn2C1OC(CO)C(O)C1O (stereo unspecified),nt,nt,70,nt,nt,nt,72*,29
COc1ccc(NS(=O)(=O)c2ccc3oc(SC)nc3c2)cc1,0,nt,74*,nt,nt,-22,53,56
Cn1c(=O)n(C)c2cc(CN(Cc3ccc(F)cc3)CC3CCCO3)ccc21 (stereo unspecified),nt,8,nt,nt,20,nt,nt,nt
Cc1ccc(N=c2c([N+](=O)[O-])nn(-c3ccc4c(c3)OCCO4)n2O)cc1F,1,4,82*,-21,-56,2,63,49
COc1ccccc1NC(=O)CN1CCC(n2cnc3cccnc32)CC1,nt,5,nt,nt,-32,nt,nt,nt
CCOC(=O)c1cc(C#N)c(N2CCN(C(=O)c3cccc(C(F)(F)F)c3)CC2)nc1C(F)(F)F,1,13,50,-31,-13,nt,25,40
O=c1c2ccccc2nc(SCCN2CCOCC2)n1Cc1ccco1,nt,14,nt,nt,-5,nt,nt,nt
CCc1cc(C(=O)NC2CCCN(Cc3ccccc3F)C2)n(C)n1 (stereo unspecified),-1,nt,69,nt,nt,-2,37,44
Cc1cnc(NC(=O)CN2CCN(c3ccccn3)CC2)s1,0,5,64,-5,11,12,94*,16
Cc1cc(S(=O)(=O)NCc2ccncc2)c(C)cc1Br,-1,nt,101*,nt,nt,-1,94*,82*
CCc1nn(CC(=O)NCCCn2ccc(C)n2)c(=O)c2cc3sccc3n12,nt,nt,nt,nt,-2,nt,nt,nt
Cc1cc2nc(C)n(CCCNC(=O)Nc3cccc4ccccc34)c2cc1C,0,34,62,-12,-57,-8,76*,67
Nc1nc2ccc(Cl)cc2cc1C(=O)NC1CC1,nt,nt,14,nt,nt,nt,nt,nt
O=C1CCCN1c1ccc(S(=O)(=O)NCCOc2ccccc2)cc1,-2,8,57,-16,-38,-6,0,22
